In ChEMBL document CHEMBL4266019, “Discovery and Structure-Activity-Relationship Study of N-Alkyl-5-hydroxypyrimidinone Carboxamides as Novel Antitubercular Agents Targeting Decaprenylphosphoryl-β-d-ribose 2'-Oxidase” (J Med Chem, 2018):
Positions count from the first letter of the chain named. In brackets after ≈: the same amount, converted by molar mass. Activity calls are given as the source filed them. No cut-off for these calls is given here.

How the values were obtained:
[1] = test system: Mycobacterium tuberculosis; assay: Antitubercular activity against Mycobacterium tuberculosis H37Rv harboring dprE1-dprE2 mutant after 10 days in absence of anhydrotetracycline; format: functional, organism-based
Method in brief: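 DprE12–TetON1 strain (H37Rv with integrated attL5 plasmid constitutively expressing dprE1, dprE2, aftA, embC) washed and diluted to OD580nm 0.01 in drug-free 7H9-based medium. Half received anhydrotetracycline 500 ng/mL. Tested against 14-point 2-fold dilutions, 1% DMSO final, at 37 °C, 5% CO2. OD580nm read at day 10. BTZ043 and TCA1 served as positive controls.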

[2] = test system: T1, Decaprenylphosphoryl-beta-D-ribose oxidase (Mycobacterium tuberculosis (strain ATCC 25618 / H37Rv)), P9WJF1 [Y314H]; assay: Inhibition of DprE1 Y314H mutant in Mycobacterium tuberculosis H37Rv assessed as bacterial growth inhibition after 4 weeks
T1 sequence (whole entry): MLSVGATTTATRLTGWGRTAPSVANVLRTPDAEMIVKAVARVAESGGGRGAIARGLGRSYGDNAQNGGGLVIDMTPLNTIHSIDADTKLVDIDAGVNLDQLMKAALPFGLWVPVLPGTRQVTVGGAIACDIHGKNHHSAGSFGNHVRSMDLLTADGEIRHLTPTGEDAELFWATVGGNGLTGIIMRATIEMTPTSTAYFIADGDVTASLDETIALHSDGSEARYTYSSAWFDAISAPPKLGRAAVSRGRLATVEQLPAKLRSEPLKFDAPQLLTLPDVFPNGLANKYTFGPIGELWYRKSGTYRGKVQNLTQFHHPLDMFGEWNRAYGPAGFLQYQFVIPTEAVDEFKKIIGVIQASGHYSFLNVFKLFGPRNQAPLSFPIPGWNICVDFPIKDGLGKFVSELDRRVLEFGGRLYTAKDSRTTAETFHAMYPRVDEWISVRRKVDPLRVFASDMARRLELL
Method in brief: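 Resistant mutants were selected by plating 10^7–10^9 H37Rv cells on 7H11/OADC containing 2×, 5× or 10× MIC, with drug-free plates for counts, at 37 °C for 4 weeks. Colonies from 10× MIC were regrown in 7H9/ADC and MIC-tested. Genomes were sequenced after CTAB DNA isolation.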

[3] = test system: T2, Decaprenylphosphoryl-beta-D-ribose oxidase (Mycobacterium tuberculosis (strain ATCC 25618 / H37Rv)), P9WJF1 [Y314C]; assay: Inhibition of DprE1 Y314C mutant in Mycobacterium tuberculosis H37Rv assessed as bacterial growth inhibition after 4 weeks
T2 sequence (whole entry): T1 sequence (whole entry) with H314C

[4] = test system: T3, Decaprenylphosphoryl-beta-D-ribose oxidase (Mycobacterium tuberculosis (strain ATCC 25618 / H37Rv)), P9WJF1 [N364S]; assay: Inhibition of DprE1 N364S mutant in Mycobacterium tuberculosis H37Rv assessed as bacterial growth inhibition after 4 weeks
T3 sequence (whole entry): T1 sequence (whole entry) with H314Y, N364S

[5] = test system: T4, Decaprenylphosphoryl-beta-D-ribose oxidase (Mycobacterium tuberculosis (strain ATCC 25618 / H37Rv)), P9WJF1 [P116S]; assay: Inhibition of DprE1 P116S mutant in Mycobacterium tuberculosis H37Rv assessed as bacterial growth inhibition after 4 weeks
T4 sequence (whole entry): T1 sequence (whole entry) with P116S, H314Y

[6] = test system: Mycobacterium tuberculosis H37Rv; assay: Ratio of MIC for inhibition of DprE1 Y314H mutant-mediated growth of Mycobacterium tuberculosis H37Rv to MIC for inhibition of DprE1-mediated growth of Mycobacterium tuberculosis H37Rv
Method in brief: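 Resistant mutants were selected by plating 10^7, 10^8 and 10^9 H37Rv cells on 7H11/OADC agar containing 2×, 5× and 10× MIC of the hit compound, then incubating at 37 °C for 4 weeks. Colonies from 10× MIC plates were grown in 7H9/ADC and MIC-tested against the parental strain. Whole-genome sequencing found the DprE1 Y314H mutation.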

CC[C@@H](CO)NCCN[C@@H](CC)CO
Activity [1]: Active

CCOC(=O)NC(=O)c1ccsc1NC(=O)c1nc2ccccc2s1
Activity [1]: Active

Cn1c(Cc2ccccc2C(F)(F)F)nc(C(=O)NCc2ccccc2)c(O)c1=O
MIC [2]: > 50 µM | MIC [3]: 25 µM (≈ 10.4 µg/mL) | MIC [4]: 2340 nM (≈ 0.977 µg/mL) | MIC [5]: 18.8 µM (≈ 7.85 µg/mL) | Ratio [6]: > 16

C[C@H]1COC2(CCN(c3nc(=O)c4cc(C(F)(F)F)cc([N+](=O)[O-])c4s3)CC2)O1
Activity [1]: Active

CC(NC(=O)c1nc(Cc2ccccc2C(F)(F)F)n(C)c(=O)c1O)c1ccccc1 (centres undefined)
Activity [1]: inactive
